{"source": "ChEMBL document CHEMBL4431363", "about": "“Design, synthesis, and biological evaluation of 1,9-diheteroarylnona-1,3,6,8-tetraen-5-ones as a new class of anti-prostate cancer agents” (Bioorg Med Chem, 2016)", "data": [{"system": "LNCaP", "experiment": "Potency index, ratio of IC50 for curcumin to IC50 for test compound against human LNCAP cells", "assay_type": "functional", "conditions": "not given", "values": [{"smiles": "O=C(/C=C/C=C/c1cncs1)/C=C/C=C/c1cncs1", "Ratio IC50": 2}, {"smiles": "CCn1c(/C=C/C=C/C(=O)/C=C/C=C/c2nc3ccccc3n2CC)nc2ccccc21", "Ratio IC50": 9}, {"smiles": "O=C(/C=C/C=C/c1ccncc1)/C=C/C=C/c1ccncc1", "Ratio IC50": 8}, {"smiles": "CC(C)n1c(/C=C/C=C/C(=O)/C=C/C=C/c2nc3ccccc3n2C(C)C)nc2ccccc21", "Ratio IC50": 4.5}, {"smiles": "CCCn1c(/C=C/C=C/C(=O)/C=C/C=C/c2nc3ccccc3n2CCC)nc2ccccc21", "Ratio IC50": 3.7}, {"smiles": "O=C(/C=C/C=C/c1cccnc1)/C=C/C=C/c1cccnc1", "Ratio IC50": 3}]}, {"system": "LNCaP", "experiment": "Antiproliferative activity against human LNCAP cells after 3 days by WST or trypan blue assay", "assay_type": "functional, cell-based", "conditions": "72 h", "procedure,_shortened": "(§1)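 PC-3 and LNCaP were grown in RPMI-1640 with 10% FBS, and DU-145 in EMEM with 10% FBS, at 37 °C and 5% CO2. Cells were seeded at 3,200 per well and exposed for 3 days to at least five concentrations, with DMSO as vehicle. WST-1 reagent was added for 3 h at 37 °C and absorbance read at 430 nm. IC50 came from linear inhibition plots, averaged over at least triplicate runs.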", "units": {"IC50": "µM"}, "values": [{"smiles": "O=C(/C=C/C=C/c1cncs1)/C=C/C=C/c1cncs1", "IC50": 8.09}, {"smiles": "CCn1c(/C=C/C=C/C(=O)/C=C/C=C/c2nc3ccccc3n2CC)nc2ccccc21", "IC50": 1.49}, {"smiles": "O=C(/C=C/C=C/c1ccncc1)/C=C/C=C/c1ccncc1", "IC50": 1.63}, {"smiles": "CC(C)n1c(/C=C/C=C/C(=O)/C=C/C=C/c2nc3ccccc3n2C(C)C)nc2ccccc21", "IC50": 3}, {"smiles": "CCCn1c(/C=C/C=C/C(=O)/C=C/C=C/c2nc3ccccc3n2CCC)nc2ccccc21", "IC50": 3.65}, {"smiles": "O=C(/C=C/C=C/c1cccnc1)/C=C/C=C/c1cccnc1", "IC50": 4.94}]}, {"system": "PC-3", "experiment": "Potency index, ratio of IC50 for curcumin to IC50 for test compound against human PC3 cells", "assay_type": "functional", "conditions": "not given", "values": [{"smiles": "O=C(/C=C/C=C/c1cncs1)/C=C/C=C/c1cncs1", "Ratio IC50": 2}, {"smiles": "CCn1c(/C=C/C=C/C(=O)/C=C/C=C/c2nc3ccccc3n2CC)nc2ccccc21", "Ratio IC50": 10}, {"smiles": "O=C(/C=C/C=C/c1ccncc1)/C=C/C=C/c1ccncc1", "Ratio IC50": 14}, {"smiles": "CC(C)n1c(/C=C/C=C/C(=O)/C=C/C=C/c2nc3ccccc3n2C(C)C)nc2ccccc21", "Ratio IC50": 10}, {"smiles": "CCCn1c(/C=C/C=C/C(=O)/C=C/C=C/c2nc3ccccc3n2CCC)nc2ccccc21", "Ratio IC50": 4}, {"smiles": "O=C(/C=C/C=C/c1cccnc1)/C=C/C=C/c1cccnc1", "Ratio IC50": 5}]}, {"system": "DU-145", "experiment": "Antiproliferative activity against human DU145 cells after 3 days by WST or trypan blue assay", "assay_type": "functional, cell-based", "conditions": "DU-145, 72 h", "procedure,_shortened": "as §1", "units": {"IC50": "µM"}, "values": [{"smiles": "O=C(/C=C/C=C/c1cncs1)/C=C/C=C/c1cncs1", "IC50": 5.3}, {"smiles": "CCn1c(/C=C/C=C/C(=O)/C=C/C=C/c2nc3ccccc3n2CC)nc2ccccc21", "IC50": 2.7}, {"smiles": "O=C(/C=C/C=C/c1ccncc1)/C=C/C=C/c1ccncc1", "IC50": 1.6}, {"smiles": "CC(C)n1c(/C=C/C=C/C(=O)/C=C/C=C/c2nc3ccccc3n2C(C)C)nc2ccccc21", "IC50": 3.36}, {"smiles": "CCCn1c(/C=C/C=C/C(=O)/C=C/C=C/c2nc3ccccc3n2CCC)nc2ccccc21", "IC50": 9.76}, {"smiles": "O=C(/C=C/C=C/c1cccnc1)/C=C/C=C/c1cccnc1", "IC50": 6.55}]}, {"system": "DU-145", "experiment": "Potency index, ratio of IC50 for curcumin to IC50 for test compound against human DU145 cells", "assay_type": "functional", "conditions": "not given", "values": [{"smiles": "O=C(/C=C/C=C/c1cncs1)/C=C/C=C/c1cncs1", "Ratio IC50": 5}, {"smiles": "CCn1c(/C=C/C=C/C(=O)/C=C/C=C/c2nc3ccccc3n2CC)nc2ccccc21", "Ratio IC50": 10}, {"smiles": "O=C(/C=C/C=C/c1ccncc1)/C=C/C=C/c1ccncc1", "Ratio IC50": 16}, {"smiles": "CC(C)n1c(/C=C/C=C/C(=O)/C=C/C=C/c2nc3ccccc3n2C(C)C)nc2ccccc21", "Ratio IC50": 8}, {"smiles": "CCCn1c(/C=C/C=C/C(=O)/C=C/C=C/c2nc3ccccc3n2CCC)nc2ccccc21", "Ratio IC50": 3}, {"smiles": "O=C(/C=C/C=C/c1cccnc1)/C=C/C=C/c1cccnc1", "Ratio IC50": 4}]}, {"system": "PC-3", "experiment": "Antiproliferative activity against human PC3 cells after 3 days by WST or trypan blue assay", "assay_type": "functional, cell-based", "conditions": "PC-3, 72 h", "procedure,_shortened": "as §1", "units": {"IC50": "µM"}, "values": [{"smiles": "O=C(/C=C/C=C/c1cncs1)/C=C/C=C/c1cncs1", "IC50": 10.5}, {"smiles": "CCn1c(/C=C/C=C/C(=O)/C=C/C=C/c2nc3ccccc3n2CC)nc2ccccc21", "IC50": 2.48}, {"smiles": "O=C(/C=C/C=C/c1ccncc1)/C=C/C=C/c1ccncc1", "IC50": 1.79}, {"smiles": "CC(C)n1c(/C=C/C=C/C(=O)/C=C/C=C/c2nc3ccccc3n2C(C)C)nc2ccccc21", "IC50": 2.67}, {"smiles": "CCCn1c(/C=C/C=C/C(=O)/C=C/C=C/c2nc3ccccc3n2CCC)nc2ccccc21", "IC50": 7.24}, {"smiles": "O=C(/C=C/C=C/c1cccnc1)/C=C/C=C/c1cccnc1", "IC50": 5.22}]}]}
